Results from ChEMBL document CHEMBL3352568, “Synthesis and evaluation of in vitro antimycobacterial activity of novel 1H-benzo[d]imidazole derivatives and analogues” (Eur J Med Chem, 2015).
≈ marks a conversion by molar mass, not a printed value.

Columns and labels:
[1] = tested on: Mycobacterium tuberculosis; assay: Antimicrobial activity against Mycobacterium tuberculosis H37Rv by two-fold serial dilution method; assay type: functional
Outline: (§1)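 Classical test-tube successive two-fold dilution in Youmans' modification of Proskauer and Beck liquid medium with 10% bovine serum. Inocula from 14-day-old cultures. Compounds dissolved in ethylene glycol (stock 10 mg/mL), diluted in medium to 0.75–100 µg/mL. Incubated at 37 °C. MIC is the lowest concentration inhibiting growth relative to a compound-free control.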

[2] = tested on: Mycobacterium tuberculosis; assay: Antimicrobial activity against Mycobacterium tuberculosis Spec. 210 by two-fold serial dilution method; assay type: functional; outline: as §1
[3] = tested on: Mycobacterium tuberculosis; assay: Antimicrobial activity against Mycobacterium tuberculosis Spec. 192 by two-fold serial dilution method; assay type: functional; outline: as §1
LLC-PK1 = assay: Cytotoxicity against pig LLC-PK1 cells assessed as growth inhibition after 120 hrs by MTT assay; assay type: cell-based; conditions: Sus scrofa, LLC-PK1, 120 h
Outline: (§2)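 LLC-PK1 cells were seeded at 1.25x10^4/well in Medium 199 with 3% FBS and penicillin/streptomycin and attached overnight. Compounds were added from DMSO stocks at 200-fold concentration, with DMSO-only controls, and cells were exposed continuously for 120 h at 37 °C in 5% CO2. MTT (4 mg/mL in PBS) was added for 4 h, formazan dissolved in DMSO, and A540 read versus untreated cells. IC50 was taken as 50% growth inhibition; at least two independent experiments in duplicate.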

A549 = assay: Cytotoxicity against human A549 cells assessed as growth inhibition after 120 hrs by MTT assay; assay type: functional, cell-based; conditions: A549, 120 h
Outline: as §2, with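 “A549” for “LLC-PK1”, “4x10^3/well” for “1.25x10^4/well”, “RPMI1640” for “Medium 199”, “10%” for “3%”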

Row | SMILES | MIC [1] [µg/mL] | MIC [2] [µg/mL] | MIC [3] [µg/mL] | IC50 (LLC-PK1) [µM] | IC50 (A549) [µM]
1 | Cc1ccc2[nH]c(CCC3CCCCC3)nc2c1 | 1.5 (≈ 6.19 µM) | 1.5 (≈ 6.19 µM) | 1.5 (≈ 6.19 µM) | – | –
2 | Fc1ccc2[nH]c(CCC3CCCCC3)nc2c1 | 3.1 (≈ 12.6 µM) | 3.1 (≈ 12.6 µM) | 3.1 (≈ 12.6 µM) | – | –
3 | Clc1ccc2[nH]c(CCC3CCCCC3)nc2c1 | 0.75 (≈ 2.85 µM) | 0.75 (≈ 2.85 µM) | 0.75 (≈ 2.85 µM) | 17.1 | 10.9
4 | Brc1ccc2[nH]c(CCC3CCCCC3)nc2c1 | 0.75 (≈ 2.44 µM) | 0.75 (≈ 2.44 µM) | 0.75 (≈ 2.44 µM) | 32.6 | 13.4
5 | O=[N+]([O-])c1ccc2[nH]c(CCC3CCCCC3)nc2c1 | 3.1 (≈ 11.3 µM) | 3.1 (≈ 11.3 µM) | 3.1 (≈ 11.3 µM) | – | –
6 | Cc1cc2nc(CCC3CCCCC3)[nH]c2cc1C | 0.75 (≈ 2.93 µM) | 0.75 (≈ 2.93 µM) | 0.75 (≈ 2.93 µM) | 43.9 | 11.2
7 | Clc1cc2nc(CCC3CCCCC3)[nH]c2cc1Cl | 0.75 (≈ 2.52 µM) | 0.75 (≈ 2.52 µM) | 0.75 (≈ 2.52 µM) | 9.62 | 11.1
8 | Fc1ccc2[nH]c(CCCC3CCCCC3)nc2c1 | 6.2 (≈ 23.8 µM) | 6.2 (≈ 23.8 µM) | 6.2 (≈ 23.8 µM) | – | –
9 | Cc1cc2nc(CCCC3CCCCC3)[nH]c2cc1C | 25 (≈ 92.4 µM) | 6.2 (≈ 22.9 µM) | 6.2 (≈ 22.9 µM) | – | –
10 | Clc1cc2nc(CCCC3CCCCC3)[nH]c2cc1Cl | 12.5 (≈ 40.2 µM) | 6.2 (≈ 19.9 µM) | 6.2 (≈ 19.9 µM) | – | –
11 | Cc1ccc2[nH]c(CCCc3ccccc3)nc2c1 | 25 (≈ 99.9 µM) | 100 (≈ 399 µM) | 6.2 (≈ 24.8 µM) | – | –
12 | Fc1ccc2[nH]c(CCCc3ccccc3)nc2c1 | 12.5 (≈ 49.2 µM) | 50 (≈ 197 µM) | 50 (≈ 197 µM) | – | –
13 | Cc1cc2nc(CCCc3ccccc3)[nH]c2cc1C | 6.2 (≈ 23.5 µM) | 6.2 (≈ 23.5 µM) | 6.2 (≈ 23.5 µM) | – | –
14 | Clc1cc2nc(CCCc3ccccc3)[nH]c2cc1Cl | 6.2 (≈ 20.3 µM) | 6.2 (≈ 20.3 µM) | 6.2 (≈ 20.3 µM) | – | –
15 | CS(=O)(=O)n1c(CCCc2ccccc2)nc2cc(F)ccc21 | 50 (≈ 150 µM) | 50 (≈ 150 µM) | 50 (≈ 150 µM) | – | –
16 | O=S(=O)(c1ccccc1)n1c(CCCc2ccccc2)nc2cc(F)ccc21 | 100 (≈ 254 µM) | 50 (≈ 127 µM) | 100 (≈ 254 µM) | – | –
17 | c1ccc(-c2ccnc(-c3nc4ccccc4[nH]3)c2)cc1 | 12.5 (≈ 46.1 µM) | 6.2 (≈ 22.9 µM) | 6.2 (≈ 22.9 µM) | – | –
18 | Cc1ccc2[nH]c(-c3cc(-c4ccccc4)ccn3)nc2c1 | 3.1 (≈ 10.9 µM) | 3.1 (≈ 10.9 µM) | 6.2 (≈ 21.7 µM) | – | –
19 | Fc1ccc2[nH]c(-c3cc(-c4ccccc4)ccn3)nc2c1 | 6.2 (≈ 21.4 µM) | 6.2 (≈ 21.4 µM) | 12.5 (≈ 43.2 µM) | – | –
20 | Clc1ccc2[nH]c(-c3cc(-c4ccccc4)ccn3)nc2c1 | 12.5 (≈ 40.9 µM) | 6.2 (≈ 20.3 µM) | 12.5 (≈ 40.9 µM) | – | –
21 | Brc1ccc2[nH]c(-c3cc(-c4ccccc4)ccn3)nc2c1 | 12.5 (≈ 35.7 µM) | 6.5 (≈ 18.6 µM) | 12.5 (≈ 35.7 µM) | – | –
22 | Cc1cc2nc(-c3cc(-c4ccccc4)ccn3)[nH]c2cc1C | 25 (≈ 83.5 µM) | 12.5 (≈ 41.8 µM) | 12.5 (≈ 41.8 µM) | – | –
23 | c1ccc(-c2ccnc(-c3nc4cccnc4[nH]3)c2)cc1 | 12.5 (≈ 45.9 µM) | 12.5 (≈ 45.9 µM) | 12.5 (≈ 45.9 µM) | – | –
24 | Brc1cnc2[nH]c(-c3cc(-c4ccccc4)ccn3)nc2c1 | 25 (≈ 71.2 µM) | 25 (≈ 71.2 µM) | 25 (≈ 71.2 µM) | – | –
25 | c1ccc(-c2ccnc(-c3nc4ccncc4[nH]3)c2)cc1 | 12.5 (≈ 45.9 µM) | 3.1 (≈ 11.4 µM) | 12.5 (≈ 45.9 µM) | – | –
26 | NNC(=O)c1ccncc1 [ISONIAZID] | 12.5 (≈ 91.1 µM) | 25 (≈ 182 µM) | 12.5 (≈ 91.1 µM) | – | –
27 | NC(=O)c1cnccn1 [PYRAZINAMIDE] | 25 (≈ 203 µM) | > 400 | 25 (≈ 203 µM) | – | –
28 | CO[C@H]1/C=C/O[C@@]2(C)Oc3c(C)c(O)c4c(O)c(c(/C=N/N5CCN(C)CC5)c(O)c4c3C2=O)NC(=O)/C(C)=C\C=C\[C@H](C)[C@H](O)[C@@H](C)[C@@H](O)[C@@H](C)[C@H](OC(C)=O)[C@@H]1C [RIFAMPIN] | 1.2 (≈ 1.46 µM) | 2.5 (≈ 3.04 µM) | 1.2 (≈ 1.46 µM) | – | –
